Measured values published in ChEMBL document CHEMBL1944570, “Discovery of 4''-ether linked azithromycin-quinolone hybrid series: influence of the central linker on the antibacterial activity” (ACS Med Chem Lett, 2011).
In brackets after ≈: the same amount, converted by molar mass.

Experiments:
[1] = system: Staphylococcus aureus; test: Antibacterial activity against ciprofloxacin-resistant Staphylococcus aureus by agar microdilution method; assay type: functional
Method in brief: (§1)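 MIC by agar microdilution following NCCLS standards; strains drawn from the PLIVA Research Institute culture collection. MIC reported in μg/mL.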

[2] = system: Staphylococcus aureus; test: Antibacterial activity against Staphylococcus aureus with inducible resistance to MLS by agar microdilution method; assay type: functional; method in brief: as §1
[3] = system: Staphylococcus aureus; test: Antibacterial activity against efflux mediated macrolide resistant Staphylococcus aureus by agar microdilution method; assay type: functional; method in brief: as §1
[4] = system: Streptococcus pneumoniae; test: Antibacterial activity against erythromycin-susceptible Streptococcus pneumoniae by agar microdilution method; assay type: functional; method in brief: as §1
[5] = system: Streptococcus pneumoniae; test: Antibacterial activity against constitutive MLS resistant Streptococcus pneumoniae by agar microdilution method; assay type: functional; method in brief: as §1
[6] = system: Streptococcus pneumoniae; test: Antibacterial activity against efflux mediated macrolide resistant Streptococcus pneumoniae by agar microdilution method; assay type: functional; method in brief: as §1
[7] = system: Streptococcus pyogenes; test: Antibacterial activity against erythromycin-susceptible Streptococcus pyogenes by agar microdilution method; assay type: functional; method in brief: as §1
[8] = system: Streptococcus pyogenes; test: Antibacterial activity against Streptococcus pyogenes with inducible resistance to MLS by agar microdilution method; assay type: functional; method in brief: as §1
[9] = system: Streptococcus pyogenes; test: Antibacterial activity against constitutive MLS resistant Streptococcus pyogenes by agar microdilution method; assay type: functional; method in brief: as §1
[10] = system: Streptococcus pyogenes; test: Antibacterial activity against efflux mediated macrolide resistant Streptococcus pyogenes by agar microdilution method; assay type: functional; method in brief: as §1
[11] = system: Haemophilus influenzae; test: Antibacterial activity against Haemophilus influenzae B0529 by agar microdilution method; assay type: functional
Method in brief: (§2)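 Agar microdilution MIC per NCCLS standards against strains from the Pliva Research Institute culture collection; values in µg/mL. Panel included erythromycin-susceptible strains and strains with inducible or constitutive MLS resistance.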

[12] = system: Moraxella catarrhalis; test: Antibacterial activity against Moraxella catarrhalis by agar microdilution method; assay type: functional; method in brief: as §2
[13] = Inhibition of protein synthesis using Escherichia coli S30 extracts preincubated for 10 mins measured after 50 mins by luciferase reporter gene assay; assay type: functional
[14] = Inhibition of Escherichia coli DNA gyrase-mediated supercoiling of relaxed pBR322 DNA
[15] = Inhibition of Escherichia coli topoisomerase 4-mediated relaxation of supercoiled pBR322 DNA
[16] = system: Staphylococcus aureus; test: Antibacterial activity against erythromycin-susceptible Staphylococcus aureus by agar microdilution method; assay type: functional; method in brief: as §2
[17] = system: Staphylococcus aureus; test: Antibacterial activity against constitutive MLS resistant Staphylococcus aureus by agar microdilution method; assay type: functional; method in brief: as §1

Compound	MIC [1]	MIC [2]	MIC [3]	MIC [4]	MIC [5]	MIC [6]	MIC [7]	MIC [8]	MIC [9]	MIC [10]	MIC [11]	MIC [12]	IC50 [13]	IC50 [14]	IC50 [15]	MIC [16]	MIC [17]
O=C(O)c1cn(C2CC2)c2cc(N3CCNCC3)c(F)cc2c1=O [CIPROFLOXACIN]	≥ 64 mg/L	≤ 0.125 mg/L	≤ 0.125 mg/L	≤ 0.125 mg/L	0.25 mg/L (≈ 0.754 µM)	0.25 mg/L (≈ 0.754 µM)	2 mg/L (≈ 6.04 µM)	0.25 mg/L (≈ 0.754 µM)	0.5 mg/L (≈ 1.51 µM)	≤ 0.125 mg/L	≤ 0.125 mg/L	0.125 mg/L (≈ 0.377 µM)	> 50 µM	0.8 µM	3 µM		
CC[C@H]1OC(=O)[C@H](C)C(=O)[C@H](C)[C@@H](O[C@@H]2O[C@H](C)C[C@H](N(C)C)[C@H]2O)[C@](C)(OC)C[C@@H](C)C(=O)[C@H](C)[C@H]2N(CCCCn3cnc(-c4cccnc4)c3)C(=O)O[C@]12C [TELITHROMYCIN]	≥ 64 mg/L	0.5 mg/L (≈ 0.616 µM)	0.25 mg/L (≈ 0.308 µM)	≤ 0.125 mg/L		0.5 mg/L (≈ 0.616 µM)	≤ 0.125 mg/L		4 mg/L (≈ 4.93 µM)	0.25 mg/L (≈ 0.308 µM)	1 mg/L (≈ 1.23 µM)	≤ 0.125 mg/L	0.23 µM	> 50 µM	> 50 µM	≤ 0.125 mg/L	> 64 mg/L
